# Compound activity: PubChem BioAssay, SRMLSC
# H69AR inhibit: growth inhibitors of human H69AR lung tumor cells; H69AR lung tumor viability, ATP luminescence, 72 h; stronger effect = lower value; viability, % at 10 µM; 6% of 85,000 active; AID 598;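 active = viability at or below 40%; inactive = viability above 40%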;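 note: multidrug resistant small cell line overexpressing MRP-1 efflux transporter; 100% = mean luminescence of untreated control wells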
# PTEN del growth: PTEN-deleted cell growth suppression; HCT116 PTEN-null viability, CellTiter-Glo, 60 h; stronger effect = lower value; viability, % at 10 µM; 1.2% of 140,000 active; AID 827;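 active = viability at or below a set limit, 4 SD under the median of all tested compounds, cut at about 3.7% in these data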;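 note: PTEN knockout HCT116 line with beta catenin targeted HCT116 as companion control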
# HUVEC inhibit: human endothelial cell proliferation inhibition. viability, % at 10 µM (by protocol). HUVEC proliferation, CellTiter-Glo luminescence, 72 h; stronger effect = lower value. 1.1% of 86,000 active;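 active = viability at or below 30%; inactive = viability above 30%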;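 note: 100% = median luminescence of DMSO-only cell control wells on each plate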
# Fibroblast inh: blocks proliferation of human lung fibroblasts | LL 47 human lung fibroblast viability, ATP luminescence; stronger effect = lower value | viability, % at 10 µM | 1.1% of 85,000 active | AID 719;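 active = viability at or below 50% in the single dose screen; inactive = viability above 50%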;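 note: compound exposure lasted 72 h before the ATP readout; 100% = median luminescence of untreated cell-only wells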
#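 Times – overnight cell rest, 72 h compound treatment at 37 °C · Test system – human lung fibroblast line LL 47, low passage · Amount – 1,150 cells in each well · Controls – cell-only wells, no compound · Doses – 0.1% DMSO in all compound wells · Measured by – CellTiter-Glo luminescence · Buffer or medium – IMEM plus 15% FBS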
# HCT116 bCat-KO: beta-catenin-lacking colon tumor cell growth suppression | viability, % at 10 µM | AID 818 | 1.5% of 140,000 active | HCT116 beta-catenin knockout viability, CellTiter-Glo, 60 h; stronger effect = lower value;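 active = viability at or under a set limit, the compound median less 4 SD, cut at about 6% in these data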;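 note: 0% = Hyamine 1622 control at 20 µM and 100% = untreated cell control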
# An asterisk follows results filed as active; / = not tested or not shown. This excerpt belongs to a sample that is enriched for hits.
SMILES,H69AR inhibit,PTEN del growth,HUVEC inhibit,Fibroblast inh,HCT116 bCat-KO
CSc1n[nH]c(NCc2cccs2)n1,100,78,107,106,1.2*
OC(COCCOc1ccc(Br)cc1)CN1CCCCC1 (stereo not drawn),/,89,/,/,90
COc1ccccc1N1CCN(Cc2nc(N)nc(Nc3ccc(C)cc3)n2)CC1,3.0*,52,86,91,61
COc1cccc(NCc2cc(=O)oc3cc(-c4ccccc4)c(O)cc23)c1,/,48,/,/,63
CCN1CCN(c2cc(C)c3cc(NC(=O)c4ccc5c(c4)OCO5)ccc3n2)CC1,/,35,/,/,12
CCOc1cc(/C=N/NC(N)=O)cc(Br)c1OCC(=O)Nc1ccccc1C,/,79,/,/,78
CCc1ccc(C(=O)CN(C#N)c2nc(C)cc(C)n2)cc1,60,84,55,92,87
CCOC(=O)c1c(NC(=O)c2ccc(N3C(=O)C4C5C=CC(C5)C4C3=O)cc2)sc2c1CCCC2 (stereo not drawn),/,88,/,/,80
COc1ccc(-c2cc(-c3cc(OC)ccc3O)[nH]n2)cc1,28*,36,53,73,21
COc1ccc(-c2c(C)[nH]n3c(=O)c(Cc4ccccc4)c(C)nc23)cc1,/,17,/,/,21
Cc1cc(N=Cc2c(O)n(-c3ccc4c(c3)OCO4)c(=O)c3ccccc23)ccn1,21*,80,87,73,83
Brc1ccc(N=C(c2ccccc2)c2ccncc2)cc1,/,95,/,/,104
Cc1ccccc1Cn1cc(NC(=O)c2nn(C)cc2Cl)cn1,/,91,/,/,92
COc1ccc(NC(=O)c2cc(-c3ccc(C)o3)nc3ccccc23)cc1OC,35*,45,70,88,50
CCC(=O)N1CCN(c2ccccc2NC(=O)COc2cc(C)ccc2C(C)C)CC1,36*,4,53,90,8
COc1ccc(N2CCN(C(=O)CN(C)S(=O)(=O)c3cnc[nH]3)CC2)cc1,100,86,97,109,85
Cc1cccc2c1NC(=O)/C2=C\C(=O)c1cccs1,2.1*,2.2*,29*,6.1*,4.9*
N#Cc1ccc(N2Cc3ccccc3C2=NC(=O)c2cccnc2Cl)cc1,/,92,/,/,101
CN(O)/C=c1/ccc2c(n1)C(=O)C=CC=2,37*,15,95,110,22
Cc1ccc2c(c1)c1c(n2CC(O)Cn2c(C)nc3ccccc32)/C(=N\O)CCC1 (stereo not drawn),2.7*,34,3.4*,94,39
O=C(NCc1ccccn1)c1ccc(CNS(=O)(=O)c2cccc(Cl)c2)cc1,/,108,/,/,86
O=[N+]([O-])c1ccc(/C=N/Nc2nc(N3CCCC3)nc(N3CCCC3)n2)o1,26*,44,6.8*,87,65
Cc1ccccc1Nc1cccc2nonc12,/,94,/,/,100
Cc1cc(C)c2c(=O)n(CC(=O)NCCCN3CCN(c4ccccc4F)CC3)sc2n1,0.4*,1.8*,69,28*,1.7*
COc1cc(NC(=O)CN2C(=O)NC(c3ccccc3)(c3ccccc3)C2=O)c(C)cc1[N+](=O)[O-],/,77,/,/,82
SMILES,H69AR inhibit,PTEN del growth,HUVEC inhibit,Fibroblast inh,HCT116 bCat-KO
Cc1ccc(S(=O)(=O)CCc2nc3ccccc3n2CCC#N)cc1,14*,16,100,113,19
O=C(CCCO)N/N=C/c1ccccc1[N+](=O)[O-],/,87,/,/,91
O=C(NCC1CCCO1)C1CC(c2ccc(Cl)c(Cl)c2)=NO1 (stereo not drawn),100,92,98,98,91
COC(=O)c1oc2c(c1C)C1(CCC2)SCCS1,37*,92,88,87,88
CCC(=O)N1c2ccc(S(=O)(=O)CCC(=O)N3CCn4c3nc3ccccc34)cc2CC1C (stereo not drawn),1.9*,81,88,44*,67
O=C(CC(Sc1ccccc1)c1cccs1)c1ccco1 (stereo not drawn),1.9*,62,88,/,52
c1ccc(-n2ncc3c(NCc4ccc5c(c4)OCO5)ncnc32)cc1,87,86,89,87,83
Cc1cc(C(=O)Nc2sc3c(c2C#N)CCCC3)no1,27*,71,80,96,59
Cc1cc(-n2c(C)cc(C(=S)N3CCOCC3)c2C)ccc1Br,/,57,/,/,47
CCn1c2ccccc2c2cc(NC(=O)CSc3nnc(-c4ccc(OC)cc4)n3N)ccc21,27*,30,48,56,35
Cc1ccc(-c2ccc(/C=N\NC(=O)c3cc4c(ccc5ccccc54)o3)o2)cc1[N+](=O)[O-],/,0.6*,/,/,1.2*
COc1ccccc1NC(=O)CSc1nnnn1-c1ccc(C)cc1,83,103,88,101,86
Cc1ccc(NC(=O)CCC(=O)NNC(=O)C(c2ccccc2)c2ccccc2)c(C)c1,/,90,/,/,78
COCc1nnc(NC(=O)c2ccc(S(=O)(=O)N(C)C3CCCCC3)cc2)o1,25*,80,60,97,72
CCN1CCN(c2ccc(NC(=O)c3cccc(OCc4ccccc4)c3)cc2)CC1,44,3.5*,46,78,8
CCOC(=O)Cc1csc(NC(NC(=O)OCC)(C(=O)OCC)C(F)(F)F)n1 (stereo not drawn),98,90,99,105,92
O=C(CCn1nc(-c2ccccc2)ccc1=O)N1CCN(c2ccccn2)CC1,88,97,87,107,91
O=C(CSc1nc(-c2ccco2)cc(C(F)(F)F)n1)Nc1ccc(C(=O)N2CCOCC2)cc1,78,86,101,108,92
O=C(Nc1ccccc1)c1ccc(NCCN2CCOCC2)c(S(=O)(=O)N2CCOCC2)c1,68,97,93,98,106
CCNc1ccc(S(=O)(=O)N(C)C)cc1NCC(=O)Nc1ccc(F)c(Cl)c1,/,60,/,/,68
Cc1cccc(NC2=C(NC(=O)c3ccccc3)C(=O)c3ccccc3C2=O)c1,/,4,/,/,3.6*
Cc1cc(N2CCC(C)CC2)nc(-n2nc(C)cc2C)n1,1.7*,49,121,93,37
CCOC(=O)c1ccccc1NS(=O)(=O)c1ccc(C)cc1,11*,21,74,88,23
O=C(O)c1ccc(NC(=O)C2(c3ccccc3)CCOCC2)cc1,104,102,95,106,116
N#CC1=C(SCC(=O)NC23CC4CC(CC(C4)C2)C3)NC(=O)C(C#N)C12CCCCC2 (stereo not drawn),9.1*,39,56,80,50
CN1CCN(C(=O)c2cc3c(n(-c4ccccc4)c2=O)CC(C)(C)CC3=O)CC1,100,102,103,101,95
Cn1c(SCC(=O)N2CCCCCC2)nc2c([nH]c3ccccc32)c1=O,38*,92,81,67,85
